Screening data deposited in PubChem BioAssay by several laboratories.
CendR NRP1 mod – modulators of CendR peptide binding to human neuropilin-1; O14786; FAM-RPARPAR peptide binding to NRP-1, fluorescence polarization; inhibition, % at 25 µM; hit rate 0.85% among 360,000;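 active = inhibition or corrected inhibition above about 18%, plus a signal ratio from 0.5 to 1.5, limit read from the data, passing the limit was not always enough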
Lipid droplet – modulators of hepatic lipid droplet formation; AID 1656; inhibition, % at 6.5 µM; hit rate 0.4% among 240,000; AML12 mouse hepatocytes, oleate lipid droplets, BODIPY imaging;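 active = lipid droplet intensity inhibited by at least 50%, with more than 500 cells counted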
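Assay system: AML12 mouse liver cells | Compound: 6.5 µM single-point dosing | Schedule: Overnight exposure | Technique: Fluorescence imaging, 20x objective, two fields per well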
Arrestin-AP2 inh – inhibitors of human beta-arrestin and AP2 interaction. FITC-arrestin peptide / GST-AP2 beads, flow cytometry; AP2 beta2 appendage carries R879A mutation. inhibition, % at 10 µM. hit rate 0.31% among 340,000;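 active = inhibition above a set limit, near 3 SD of compounds lacking own fluorescence, cut at about 54% in these data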
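Material – GST-tagged AP2 beta2-adaptin appendage (R879A) on 4 µm glutathione beads · Probe or stimulus – fluorescein-tagged arrestin peptide at 50 nM final · Timing – 12 min plus 1 h, RT · Detection – bead flow cytometry, FITC channel · Read-out basis – inhibition as reduced fluorescein signal on beads, percent · Medium – PBS plus Tween 20 (0.05%) and BSA (0.1%)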
sPLA2-III inh – Inhibits HGIII-sPLA2 liposome hydrolysis, primary screen; hit rate 0.56% among 370,000; QFRET BODIPY PC-A2 liposome hydrolysis, fluorescence; inhibition, % at 12.2 µM; AID 743126;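 active = inhibition above mean plus 3 SD of compounds lying within the high and low control bounds, cut at about 19% in these data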
m5-HT2A agonist – mouse HTR2A agonism via beta-arrestin recruitment. CHO-K1 mHTR2A beta-arrestin complementation, luminescence; percent of 30 µM serotonin response. activation, % at 7.6 µM. hit rate 0.66% among 360,000. AID 624169;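 active = activation above a run cutoff, the mean activation of all tested compounds plus 3 SD, cut at about 14% in these data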
M18AAP inhibitor – PfM18AAP enzyme inhibition | recombinant PfM18AAP, H-Glu-NHMec fluorogenic cleavage | inhibition, % at 7.35 µM | hit rate 1.2% among 290,000;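 active = inhibition above the campaign mean inhibition over all tested compounds plus 3 SD, cut at about 28% in these data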
OPRM1 ag – activates human mu opioid receptor in HTR2A counterscreen; hit rate 5.3% among 2,300; shares compounds with m5-HT2A agonist; U2OS OPRM1 beta-arrestin PathHunter, luminescence; DMSO 0%, DAMGO 9.3 µM 100%; activation, % at 9.3 µM;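 active = mean activation above the mean of DMSO-only wells plus 3 SD, cut at about 0.5% in these data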
Target sequence (P35372 whole entry, looked up): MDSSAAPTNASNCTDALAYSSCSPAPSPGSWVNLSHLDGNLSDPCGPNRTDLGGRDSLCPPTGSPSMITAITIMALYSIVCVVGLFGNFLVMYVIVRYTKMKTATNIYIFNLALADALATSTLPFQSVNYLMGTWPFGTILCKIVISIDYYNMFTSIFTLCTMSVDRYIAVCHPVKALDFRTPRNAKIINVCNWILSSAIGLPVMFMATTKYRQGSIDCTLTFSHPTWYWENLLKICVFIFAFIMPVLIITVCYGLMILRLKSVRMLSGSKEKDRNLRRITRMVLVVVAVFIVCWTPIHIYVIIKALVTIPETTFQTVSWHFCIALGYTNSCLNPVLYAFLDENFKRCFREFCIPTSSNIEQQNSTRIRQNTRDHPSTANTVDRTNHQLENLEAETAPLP
HTR2A ag conf – mouse HTR2A agonism confirmed | hit rate 19% among 2,300 | CHO-K1 PathHunter beta-arrestin recruitment, luminescence; DMSO 0%, 30 µM serotonin 100% | shares compounds with m5-HT2A agonist | activation, % at 7.6 µM;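 active = mean activation across triplicates above the hit threshold derived in the original primary screen, cut at about 15% in these data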
A number is an active result; – = inactive; · = no result shown; ! = a repeat was not active. This is a sample that favours compounds with a hit; in the whole collection about 3.3% have one here.

SMILES	CendR NRP1 mod	Lipid droplet	Arrestin-AP2 inh	sPLA2-III inh	m5-HT2A agonist	M18AAP inhibitor	OPRM1 ag	HTR2A ag conf
O=C(c1cccc(S(=O)(=O)NCc2ccccc2)c1)N1CCCCC1	–	·	–	–	19	·	–	–
OCC1(Cc2ccc(Cl)cc2)CCN(CCCc2ccccc2)CC1	–	–	–	–	18	–	–	44
N#Cc1ccccc1OCC(=O)OCC(=O)c1c[nH]c2ccccc12	–	·	–	–	–	·	·	·
O=C(NCC(c1ccco1)N1CCN(c2ccccc2F)CC1)C1CCCCC1 (configuration not stated)	–	·	–	–	17	·	–	48
O=C(NCCN1CCN(C(=O)c2ccc([N+](=O)[O-])cc2)CC1)C(=O)Nc1ccc(F)cc1	–	–	–	–	–	–	·	·
CC(=O)N1CCC(N2CCN(c3ccccc3F)CC2)CC1	–	·	–	–	26	–	–	64
COc1cc(OC)c(NC(=O)c2ccccc2F)cc1Cl	–	–	–	–	–	–	·	·
OCC1OC(n2ccc3c(NO)ncnc32)C(O)C1O (configuration not stated)	–	·	–	–	18	·	–	–
COc1cccc(-c2nc(NC3CCCC3)c3ccccc3n2)c1O	–	·	–	–	78	–	–	81
Cc1ccc(C)c(OCCC(=O)OCC(=O)Nc2ccc(Cl)cn2)c1	–	·	–	–	–	·	·	·
COc1ccc(C(=O)CC(=O)C(=O)NCCc2cccc(C)c2)cc1	–	–	–	–	17	–	–	–
O=C(CSc1ncccn1)NC1CCS(=O)(=O)C1 (configuration not stated)	–	–	–	–	–	–	·	·
Cc1c(Cl)cccc1NC(=O)COC(=O)Cc1ccsc1	–	·	–	–	16	·	–	–
CC1CC(C)CN(C(=O)c2ccc3nc[nH]c3c2)C1 (configuration not stated)	–	–	–	–	15.8	–	–	–
C=CCNc1nc(-c2cccc(OC)c2O)nc2ccccc12	–	·	–	–	42	–	–	24
COc1ccccc1C=NN1C(=O)CSC1=S	–	·	–	–	–	·	·	·
O=C(CS(=O)(=O)c1ccccc1)N1CCCCCC1	–	–	–	–	21	–	–	–
C#CCNC(=O)C[C@@H]1C[C@@]2(C(=O)OC)CC(C)(C)CC=C2N(Cc2ccccc2)C1=O	–	·	·	–	–	·	·	·
COc1ccc(NC(=O)C2CCN(c3nc(-c4ccc(OC)cc4)no3)CC2)cc1	–	–	–	–	17	–	–	–
O=C(O)C1CC=CCC1C(=O)N1CCN(c2nc(-c3ccccc3)c3ccccc3n2)CC1 (configuration not stated)	–	·	–	–	–	–	·	·
Cc1ccc(C)c(CC(=O)N2CCCC(c3cc(C(=O)NCc4ccccc4)no3)C2)c1 (configuration not stated)	–	·	·	–	–	·	·	·
Cc1ccccc1C(=O)N1CCN(c2ccc(NC(=O)c3cccnc3Cl)cc2)CC1	–	–	–	–	–	–	·	·
O=C(COC(=O)Cc1ccsc1)Nc1ccccc1Cl	–	·	–	–	–	·	·	·
S=c1[nH]nc(-c2cccnc2)n1/N=C/C=C/c1ccccc1	–	–	–	–	16	–	–	–
O=C(CCS(=O)(=O)c1ccccc1Cl)NC1CCCCCC1	–	·	–	–	21	·	–	–
SMILES	CendR NRP1 mod	Lipid droplet	Arrestin-AP2 inh	sPLA2-III inh	m5-HT2A agonist	M18AAP inhibitor	OPRM1 ag	HTR2A ag conf
COc1ccc(NC(=O)c2ccccc2Oc2ccccc2)c(OC)c1	–	·	–	–	–	–	·	·
CCOc1ccccc1NC1=NC2CS(=O)(=O)CC2S1 (configuration not stated)	–	–	–	–	–	–	·	·
NC(=O)c1nc(C(=O)N2CCN(c3ccccc3)CC2)c2ccccc2n1	–	·	–	–	18	·	–	–
CN(Cc1ccccc1)N=Nc1nc[nH]c1C(N)=O	–	·	·	–	17	·	–	–
COc1ccc(N2CCN(C(=O)c3ccc(CNS(=O)(=O)c4cc(C)ccc4C)cc3)CC2)cc1	–	–	–	–	25.4	–	–	–
C(=C\c1ccccn1)/c1cccnc1	–	–	–	–	–	–	·	·
CC(=O)Nc1ccc(NC(=O)C(C)OC(=O)/C=C/c2ccc3c(c2)OCO3)cc1 (configuration not stated)	–	·	–	–	–	·	·	·
Cc1ccc2nc(SCC(=O)Nc3ccc(F)c([N+](=O)[O-])c3)[nH]c2c1	–	–	–	–	–	–	·	·
CCc1ccc(S(=O)(=O)Nc2ccncc2)cc1	–	–	–	–	15.4	–	–	–
CC(C)N1CCC(=O)NC1=O	–	·	–	–	–	·	·	·
O=C(O)CCC(=O)c1ccc2c(c1)OCCO2	–	·	–	–	–	–	·	·
CC1CC(C)CN(CCOCCSc2ccccc2)C1 (configuration not stated)	–	–	–	–	16	–	–	–
O=C(CN1C(=O)c2cccnc2Oc2ccc(Cl)cc21)Nc1ccccc1F	–	–	–	–	19	–	–	–
C=CC[n+]1ccn(-c2nc3ccccc3nc2[N-]S(=O)(=O)c2cccs2)c1	–	–	–	–	–	–	·	·
COC(=O)CN1C(c2ccc(Cl)cc2)=Nc2ccc(Cl)cc2C1c1ccccc1 (configuration not stated)	–	–	–	–	15	–	–	–
